The nature of test [1]: Antagonist activity at voltage gated calcium channel in Sprague-Dawley rat striatal synaptoneurosomes assessed as inhibition of KCl-induced calcium flux at 100 uM by spectrofluorimetric analysis relative to control. Format: functional. The procedure, abridged: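 Rat synaptoneurosomes loaded with Fura-2 AM (5 μM final, 10 min, 37 °C) in Krebs-HEPES pH 7.4. Compounds at 100 μM (0.1% DMSO) are preincubated 5 min at 37 °C. Depolarization is done at 10 s with KCl (140 mM) solution. Baseline is subtracted from peak fluorescence, the KCl-induced rise is taken as 100%, and inhibition is expressed relative to it.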

Test [2] deals with T1, Glutamate NMDA receptor (Rattus norvegicus) (UniProt P35439+Q00959+Q00960+Q00961+Q62645+Q8VHN2+Q9R1M7). As to the kind of experiment: Antagonist activity at NMDA receptor in Sprague-Dawley rat striatal synaptoneurosomes assessed as inhibition of NMDA/glycine-induced calcium flux at 100 uM by spectrofluorimetric analysis relative to control. Format: functional. The procedure, abridged:
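Male Sprague-Dawley rat brain synaptoneurosomes are loaded with Mag-Fura-2/Fura-2 AM (5 μM final) for 10 min at 37 °C and resuspended in Krebs-HEPES pH 7.4. Compounds at 100 μM (0.1% DMSO final) are preincubated 5 min at 37 °C. NMDA (100 μM) plus glycine (100 μM) is added at 10 s and ratiometric fluorescence is read. Results are % of the DMSO control, 3 preparations × 3 determinations.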

Test [3] relates to Glutamate NMDA receptor (Rattus norvegicus). Nature of the test: Antagonist activity at NMDA receptor in Sprague-Dawley rat striatal synaptoneurosomes assessed as inhibition of NMDA/glycine-induced calcium flux at 100 uM by spectrofluorimetric analysis relative to control.
For a further test, the target named is Glutamate NMDA receptor. As to the kind of experiment: Antagonist activity at NMDA receptor in Sprague-Dawley rat striatal synaptoneurosomes assessed as inhibition of NMDA/glycine-induced calcium flux by spectrofluorimetric analysis. The format is functional. The procedure, abridged: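 Fura-2 AM-loaded rat synaptoneurosomes in Krebs-HEPES pH 7.4 at 37 °C. Compound is preincubated 5 min at log-spaced concentrations. Calcium influx is triggered with NMDA (100 μM) plus glycine (100 μM) and measured by ratiometric spectrofluorimetry. The concentration-response is fitted to a four-parameter logistic equation; 3 preparations × 3 determinations.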
(A change in cytosolic calcium serves as a functional read-out for many receptors and channels.)

Test [4] addresses T1, Glutamate NMDA receptor (Rattus norvegicus). Nature of the test: Binding affinity to NMDA receptor in Sprague-Dawley rat striatal synaptoneurosomes at 100 uM after 30 mins by competition binding assay in presence of MK-801. Format: protein-complex assay. An outline of the steps: (§1)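 Unloaded rat synaptoneurosomes (0.6 mg/ml) are resuspended in Krebs-HEPES at 37 °C and given the fluorescent ligand (100 μM) alone or with a competitor at 100 μM (DMSO <0.1%). NMDA (100 μM) plus glycine (100 μM) is added, followed by 30 min at 37 °C. The pellet is washed and resuspended, and fluorescence is read at 324/455 nm. Results are % of ligand-alone intensity; n = 9.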

The target is the same in test [5]. As to the kind of experiment: Binding affinity to NMDA receptor in Sprague-Dawley rat striatal synaptoneurosomes at 100 uM after 30 mins by competition binding assay in presence of amantadine. Format: protein-complex assay. The procedure, abridged: as §1
Test [6] shares this target. As to the kind of experiment: Binding affinity to NMDA receptor in Sprague-Dawley rat striatal synaptoneurosomes at 100 uM after 30 mins by competition binding assay in presence of NGP1-01. The format is protein-complex assay. An outline of the steps: as §1

The source of these data is ChEMBL document CHEMBL1828517, “Synthesis, evaluation and application of polycyclic fluorescent analogues as N-methyl-D-aspartate receptor and voltage gated calcium channel ligands” (Eur J Med Chem, 2011).

Calls of active or inactive are those of the source. The calls are words filed in the database; no cut-off is given here.

Broadly, the inhibition is the drop in the measured response relative to a control, in per cent. Turning to `CNc1ccccc1C(=O)NCCCNC12CC3CC(CC(C3)C1)C2`, the “inhibition (INH)” value is 87.91% in test [1] and 88.02% in test [3]. In addition, in test [2], the inhibition was 12%.
Turning to `N#Cc1c2ccccc2cn1C12CC3CC(CC(C3)C1)C2`, the inhibition in test [2] was 16%.
Consider `N#CCCNC12CC3CC(CC(C3)C1)C2`, for which the inhibition in test [2] was 19.3%.
`N#Cc1c2ccccc2cn1CCCNC12CC3CC(CC(C3)C1)C2`: the entries for the “inhibition (INH)” value in test [1] and in test [3] were 45.92% and 86.41%, respectively. Also, in test [2], the inhibition was determined as 13.6%.
On to `NCCCNC12CC3CC(CC(C3)C1)C2`, for which the figures for the inhibition (INH) in test [1] and in test [3] were 89.3% and 91%, respectively. Also, the inhibition in test [2] came out at 9.01%.
Consider `CNc1ccccc1C(=O)NC12CC3CC(CC(C3)C1)C2`, for which the inhibition entry in test [2] was “inactive”.
For `O=C(NC12CC3CC(CC(C3)C1)C2)c1n[nH]c2ccccc12`, in test [2], the inhibition was 16%. In test [3], the “inhibition (INH)” value is 83.7%.
Regarding `O=[N+]([O-])c1ccc(NCCCNC23CC4CC(CC(C4)C2)C3)c([N+](=O)[O-])c1`, the figures for the “inhibition (INH)” value in test [1] and in test [3] were 88.5% and 76.59%, respectively. Also, the inhibition in test [2] was found to be 23.4%.
As for `O=C(NCCCNC12CC3CC(CC(C3)C1)C2)c1n[nH]c2ccccc12`, the “inhibition (INH)” value in test [1] was 86.91%; in test [3], 95.19%. Besides, in test [2], the inhibition result was “inactive”.
For `O=C(NCCCNC12CC3CC(CC(C3)C1)C2)c1cc2ccccc2oc1=O`, the “inhibition (INH)” value in test [1] was found to be 67.99%; in test [3], 86.77%. Also, the inhibition in test [2] was 13.2%.
With `O=C(NC12CC3CC(CC(C3)C1)C2)c1cc2ccccc2oc1=O`, the inhibition in test [2] turned out to be 20.3%.
The term IC50 denotes the concentration that inhibits the measured activity by half. Regarding `CN(C)c1cccc2c(S(=O)(=O)NCCCNC34CC5CC(CC(C5)C3)C4)cccc12`, the “inhibition (INH)” value in test [1] is reported as 36.74%; in test [3], 62.97%. Also, the inhibition in test [2] worked out at 37%. For the same compound, at Glutamate NMDA receptor, the IC50 was found to be 270 nM. The inhibition entry in test [4], in test [5] and in test [6] was “inactive” throughout.
For `CN(C)c1cccc2c(S(=O)(=O)NC34CC5CC(CC(C5)C3)C4)cccc12`, the inhibition in test [2] was found to be 21.9%.
Turning to `O=C(OC12C3C4CC5C6C4C1C6C1(OCCCN12)C53)c1n[nH]c2ccccc12` (configuration not stated), the results for the “inhibition (INH)” value in test [1] and in test [3] were 83.62% and 77.89%, respectively. The inhibition in test [2] came to 13.6%.
For the compound `O=[N+]([O-])c1ccc(NC23CC4CC(CC(C4)C2)C3)c([N+](=O)[O-])c1`, the inhibition in test [2] came to 19.2%.
Take `CNc1ccccc1C(=O)OC12C3C4CC5C6C4C1C6C1(OCCCN12)C53` (configuration not stated): the “inhibition (INH)” value in test [1] turned out to be 84.79%; in test [3], 86.41%. Also, in test [2], the inhibition came to 12%.
The matching figures for `OC12C3C4CC5C6C4C1C6C1(OCCCN21)C53` (configuration not stated): 87.24%, 77.29% and 22.7%.
